Most compounds without a hit are left out; they make up all but 5.8% or so of the library.
Cav3 T inh = inhibitors of human Cav3.2 T-type calcium channel. O95180. Cav3.2-expressing cells, Fluo-4 calcium fluorescence FDSS; hits give low values. B-score at 10 µM. 100,000 tested, 4% active. AID 449739;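 active = single-dose well whose peak fluorescence ratio is a statistical outlier from its plate by either plate-standardised score or position-corrected B-score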
PLK1 kinase inh = blocks human PLK1 kinase activity. P53350. 97,000 tested, 0.53% active. recombinant PLK1 kinase, TR-FRET peptide phosphorylation. inhibition, % at 10 µM;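 active = inhibition of 50% or more in the single-concentration screen; inactive = inhibition below 50%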;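 also: 0% = DMSO max control and 100% = H-89 dihydrochloride min control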
FAK inh = blocks human focal adhesion kinase activity. AID 727. biochemical FAK kinase activity assay. 97,000 tested, 0.84% active. inhibition, %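 (tested at 7 µM)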. Q05397; in the data active = inhibition above about 19%;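 also: 0% = DMSO and 100% = reference compound high control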
Rev-RRE block = HIV Rev-RRE protein-RNA interaction inhibition. P05866. inhibition, % at 8 µM. 97,000 tested, 0.79% active. Rev peptide-RRE RNA binding, FRET;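 active = inhibition above the screen-wide mean plus 3 SD, cut at about 35% in these data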;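 also: 0% = median DMSO wells and 100% = median Neomycin B control wells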
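assay system = Cy5-tagged RRE RNA duplex with fluorescein-tagged Rev peptide | incubation = 5 + 15 min at 25 °C | also added = labelled Rev peptide | measure = % inhibition of FRET ratio versus controls | benchmarks = DMSO wells as 0% and neomycin B wells as 100% inhibition | measured by = FRET fluorescence readout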
PTK2B oligo ant = antagonists of human Pyk2 oligomerization | Q14289 | Q293 cells, Pyk2 FERM NanoBiT luminescence; hits give low values | z-score (the deposit names both 25 µM and 10 µM) | 99,000 tested, 0.83% active;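 active = Z-score of -3 or lower, scaled per plate to the spread of control and sample wells; inactive = z-score above -3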;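 also: negative z-score means lost luminescence so less FERM oligomerization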
Plk1 PBD FP = inhibitors of human Plk1 polo box domain binding. P53350. Plk1 PBD phosphopeptide binding, fluorescence polarization. inhibition, %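 (tested at about 20 µM)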. 97,000 tested, 0.13% active. AID 693; in the data active = inhibition above about 34%, passing the limit was not always enough
Starred values were filed as active, the others as inactive; . = no result given; [ ] = remark or other dose.

SMILES | Cav3 T inh | PLK1 kinase inh | FAK inh | Rev-RRE block | PTK2B oligo ant | Plk1 PBD FP
CCOc1cccc(C2C(C(=O)c3ccc(C)o3)=C(O)C(=O)N2Cc2ccncc2)c1 (stereo unspecified) | -0.36 | -3 | 1 | 10 | -0.06 | 2
Cc1cc(NC(=O)Cn2nc3c(cc2=O)CCCC3)ccc1Br | -6.2* | -8 | 2 | 6 | 1.3 | -6
CCN1CCN(c2cc(C)c3cc(NC(=O)c4ccc(OC)c(OC)c4)ccc3n2)CC1 | 0.16 | -4 | 12 | 12 | . | 4
COc1ccc(NC(=O)C23CC4CC(C2)CC(n2cnc(Br)n2)(C4)C3)c(OC)c1 | 3.4* | -10 | 3 | 5 | -0.48 | -4
O=C(Nc1cccc2ccccc12)c1ccc(Cn2cc(Cl)cn2)cc1 | -3.9* | 10 | 3 | 4 | 0.85 | 0
O=C(OCc1cc(=O)n2c(n1)sc1ccccc12)c1ccc2c(=O)n3c(nc2c1)CCC3 | 0.62 | . | . | . | 1 | .
COC(=O)c1cc(=O)n(CCc2ccccc2F)c(=Nc2ccc(F)c(Cl)c2)s1 | -3.5* | 14 | -3 | 21 | . | 13
O=C(CN1CCN(S(=O)(=O)c2ccccc2)CC1)Nc1cccc(C(F)(F)F)c1 | -7.7* | -12 | 2 | 6 | -0.84 | -18
c1csc(-c2csc3nc(CN4CCOCC4)nc(NCc4ccc5c(c4)OCO5)c23)c1 | -7.6* | 5 | 2 | 1 | -2.6 | -26
COc1ccc(CNC(=O)CSCc2cnn(-c3ccccc3)c2-n2cccc2)cc1 | -7* | -13 | 3 | -1 | -0.41 | -16
Nc1cc(-c2cccc(Br)c2)nn1Cc1ccccc1 | . | . | . | . | 0.12 | .
O=Cc1cn(CC(=O)N2CCCc3ccccc32)c2ccccc12 | 0.89 | -16 | -2 | 1 | -0.53 | -2
CCOC(=O)c1c(NC(=O)c2ccc(Cl)s2)sc(C)c1C | -0.022 | . | . | . | . | .
CC(C)(C)NS(=O)(=O)c1ccc2nc(NC(=O)Cc3cccs3)sc2c1 | -4.2* | -16 | 4 | 19 | -1.6 | 4
CCOC(=O)N1CCC(N2Cc3cccc(C(=O)NC(C)c4ccc5c(c4)OCCO5)c3C2=O)CC1 (stereo unspecified) | -0.16 | 0 | -3 | -2 | . | -14
CCCCSc1nc(SCC(=O)NCc2ccco2)c2c3c(sc2n1)COC(C)(CC)C3 (stereo unspecified) | -5.5* | -6 | -6 | 0 | -1.1 | -24
O=c1[nH]c(Nc2ccccc2)cc2cc(Br)ccc12 | 0.33 | . | . | . | . | .
Cc1ccc(C2Oc3ccccc3C3=C2C(c2cccs2)n2ncnc2N3)cc1 (stereo unspecified) | -4.6* | -6 | 3 | 10 | -2 | -19
CCCCC1CC(/C(C)=N/NC(N)=O)OC1=O (stereo unspecified) | 0.23 | -8 | -1 | 5 | -0.08 | 2
CCOC(=O)C1=C(C)OC(N)=C(C#N)C1C1CCCCC1 (stereo unspecified) | 0.2 | . | . | . | -1.9 | .
CC(C)(C)NC(=O)c1cc(F)c(F)cc1Cl | 0.41 | -27 | 0 | 8 | 0.11 | 2
Cc1ccc(C)c(NC(=S)NCc2ccc3c(c2)OCO3)c1 | -1.2 | -2 | -2 | 2 | 2.2 | -6
Cc1ccc(/C=N/NC(=O)CSCc2ccc(Cl)cc2)cc1 | -1.4 | 2 | 0 | 6 | -0.42 | -9
COc1cccc(C(C)NC(=O)Nc2cccc(C(F)(F)F)c2)c1 (stereo unspecified) | -8.3* | -4 | 2 | 21 | -2.1 | -1
O=C(CSc1nc(-c2ccccc2)c(-c2ccccc2)[nH]1)Nc1nccs1 | -2.1 | 61* | 7 | 17 | -2.5 | -14
COc1ccccc1-c1nnc(SCC(=O)Nc2nc(-c3ccccc3)cs2)n1C | -6.6* | -13 | 15 | 6 | -3.2* | -30
O=C(NC1CC1)C1=C[C@@H](C2CCCCC2)C[C@@H](OCCCCO)O1 | 1.9 | . | . | . | . | .
CCN1CCN(C(=O)c2ccc(NS(=O)(=O)c3ccccc3)cc2)CC1 | 0.32 | -7 | 1 | 12 | -0.89 | -13
